Measured values of several laboratories.
Each line is one published result; the experiments were not run side by side.
Read-out: cell growth or viability

With CC(=O)c1nn(-c2ccc(C)cc2)/c(=N/N=C(\C)c2ccc(NC(=O)c3ccccc3)cc2)s1 the viability was 5.3% (MCF7; MTT; 1.25 µM).
For C[C@@H]1CC[C@@H]([C@@](O)(CNCc2cccc3ccccc23)COCc2ccccc2)[C@H](OCc2ccccc2)C1, the inhibition was 90.7% (MCF7; MTT; 30 µM, 72 h).
CCN1[C@@H](C(=O)NC23CCC(C(=O)O)(CC2)CC3)[C@H](c2cccc(Cl)c2F)[C@]2(C(=O)Nc3cc(Cl)ccc32)C12CCCCC2 has an IC50 of 106 nM (SJSA-1; resazurin; 72 h).
CC(=NNC(=O)c1ccc(N)cc1)c1ccc(Nc2nnc(-c3ccc(Cl)cc3)c3ccccc23)cc1 gave a cell death of 56% (MCF7; MTT; 0.625 µM).
C=CC(=O)NC1CCN(c2ncc3ncnc(Nc4ccc(Oc5ccc6c(c5)ncn6C)c(C)c4)c3n2)CC1 gave an EC50 of 5370 nM (HCC1954).
CC(=NNC(=O)c1ccccc1Br)c1ccc(Nc2nnc(-c3ccc(Cl)cc3)c3ccccc23)cc1 has a cell death of 6.55% (MCF7; MTT; 0.312 µM).
With C[C@@H]1CC[C@@H]([C@@](O)(CNCc2ccccc2)COCc2ccc(F)cc2)[C@H](OCc2ccc(F)cc2)C1 the inhibition was 100% (MCF7; MTT; 30 µM, 72 h).
COc1cc2c3c(n(CCCn4ccnc4)c(=O)c2cc1OC)-c1nc2c(cc1C3=O)OCO2 has an IC50 of 1020 nM (THP-1; MTS; 72 h).
With C[C@@H]1CC[C@@H]([C@](O)(CNCc2ccc(F)cc2)COCc2ccc(F)cc2)[C@H](OCc2ccc(F)cc2)C1 the inhibition was 97.2% (MCF7; MTT; 30 µM, 72 h).
For Cc1noc2c1-c1ccccc1C(c1ccc(Cl)cc1)=N[C@H]2CC(N)=O, the IC50 was 377 nM (THP-1; ATP luminescence; 72 h).
With CCOC(=O)c1nn(-c2cccc(Cl)c2)/c(=N/N=C(\C)c2ccc(NC(=O)c3ccc(Cl)cc3)cc2)s1 the viability was 3.67% (MCF7; MTT; 5 µM).
C[C@@H]1CC[C@@H]([C@](C)(O)CNCc2ccc(F)cc2)[C@H](OCc2ccccc2)C1 has an inhibition of 73.8% (MCF7; MTT; 30 µM, 72 h).
The IC50 of COc1cc2c3c(n(CCCNCCO)c(=O)c2cc1OC)-c1nc2c(cc1C3=O)OCO2 is reported as 461 nM (AMO1; MTS; 72 h).
Cc1c(C(=O)O)ccc2c3n(nc12)[C@@H]1[C@H](C3)N(CC2CC2)[C@@]2(C(=O)Nc3cc(Cl)ccc32)[C@H]1c1cccc(Cl)c1F gave a GI50 of 6 nM (A204; resazurin).
With C=C(COCc1ccccc1)[C@@H]1CC[C@@H](C)C[C@H]1OCc1ccccc1 the inhibition was 40.3% (MCF7; MTT; 30 µM, 72 h).
For CC(=O)c1nn(-c2ccccc2Cl)/c(=N/N=C(\C)c2ccc(NC(=O)c3ccccc3)cc2)s1, the viability was 6.21% (MCF7; MTT; 2.5 µM).
For C[C@@H]1CC[C@@H]([C@@](C)(O)Cn2cnc3ccccc32)[C@H](OCc2ccccc2)C1, the inhibition was 94.8% (MCF7; MTT; 30 µM, 72 h).
CC(=NNC(=O)c1ccccc1O)c1ccc(Nc2nnc(-c3ccc(Cl)cc3)c3ccccc23)cc1 gave a viability of 90.3% (MCF7; MTT; 1.25 µM, 24 h).
COc1cc2c3c(n(CCCN4CCOCC4)c(=O)c2cc1OC)-c1nc2c(cc1C3=O)OCO2 gave an IC50 of 1220 nM (AMO1; MTS; 72 h).
CC(=NNC(=O)c1ccncc1)c1ccc(Nc2nnc(-c3ccc(Cl)cc3)c3ccccc23)cc1 has a cell death of 94.4% (MCF7; MTT; 2.5 µM).
C[C@@H]1CC[C@@H]([C@](O)(CNCc2ccccc2)COCc2ccccc2)[C@H](OCc2ccccc2)C1 gave an inhibition of 83.2% (MCF7; MTT; 30 µM, 72 h).
With CC(=O)Nc1ccc(Oc2nnc(-c3ccc(Cl)cc3)c3ccccc23)cc1 the cell death was 94.2% (MCF7; MTT; 2.5 µM).
C[C@@H]1CC[C@@H]([C@](C)(O)CNCc2cccc(F)c2)[C@H](OCc2ccccc2)C1 gave an inhibition of 95.6% (MCF7; MTT; 30 µM, 72 h).
The IC50 of COc1cc2c3c(n(CCCNC(C)C)c(=O)c2cc1OC)-c1nc2c(cc1C3=O)OCO2 is reported as 602 nM (THP-1; MTS; 72 h).
CC(=O)Nc1ccc(/C(C)=N/N=c2\sc(C(C)=O)nn2-c2ccc(C)cc2)cc1 gave a viability of 21.2% (MCF7; MTT; 5 µM).
For CC(=NNC(N)=S)c1ccc(Nc2nnc(-c3ccc(Cl)cc3)c3ccccc23)cc1, the viability was 4.56% (MCF7; MTT; 0.625 µM, 24 h).
With CCNCCCn1c2c(c3cc(OC)c(OC)cc3c1=O)C(=O)c1cc3c(nc1-2)OCO3 the IC50 was 358 nM (THP-1; MTS; 72 h).
For C=C(F)C(=O)N1CCN(c2nc(OC[C@@H]3CCCN3C)nc3c2CCN(c2cccc4cccc(Cl)c24)C3)C[C@@H]1CC#N, the IC50 was 3400 nM (NCI-H441; ATP luminescence).
O=C(Nc1ccc(Oc2nnc(-c3ccc(Cl)cc3)c3ccccc23)cc1)c1cccc([N+](=O)[O-])c1 has a viability of 4.87% (MCF7; MTT; 2.5 µM, 24 h).
CC1(C)CCC2(CC1)N[C@@H](C(=O)N[C@@H]1CC[C@@H](C(N)=O)OC1)[C@H](c1ccnc(Cl)c1F)[C@]21C(=O)Nc2cc(Cl)ccc21 has an IC50 of 115 nM (SJSA-1; resazurin; 72 h).
The viability of CCOC(=O)c1nn(-c2cccc(Cl)c2)/c(=N/N=C(\C)c2ccc(NC(=O)c3ccccc3)cc2)s1 is reported as 2.41% (MCF7; MTT; 10 µM).
O=C(NO)c1ccc(CNc2nc3cccc(-c4ccc5c(c4)OCO5)n3n2)cc1 gave a GI50 of 450 nM (SW-620; SRB).
